Consider one compound from ChEMBL document CHEMBL4007450, “Development of 1,2,4-Oxadiazoles as Potent and Selective Inhibitors of the Human Deacetylase Sirtuin 2: Structure-Activity Relationship, X-ray Crystal Structure, and Anticancer Activity” (J Med Chem, 2017).

SMILES strings stand for the structures. Active and inactive are the calls of the source. The calls are words filed in the database; no cut-off is given here.

Test [1] deals with T1, NAD-dependent protein deacetylase sirtuin-1 (Homo sapiens) (UniProt Q96EB6).
T1 sequence (whole entry): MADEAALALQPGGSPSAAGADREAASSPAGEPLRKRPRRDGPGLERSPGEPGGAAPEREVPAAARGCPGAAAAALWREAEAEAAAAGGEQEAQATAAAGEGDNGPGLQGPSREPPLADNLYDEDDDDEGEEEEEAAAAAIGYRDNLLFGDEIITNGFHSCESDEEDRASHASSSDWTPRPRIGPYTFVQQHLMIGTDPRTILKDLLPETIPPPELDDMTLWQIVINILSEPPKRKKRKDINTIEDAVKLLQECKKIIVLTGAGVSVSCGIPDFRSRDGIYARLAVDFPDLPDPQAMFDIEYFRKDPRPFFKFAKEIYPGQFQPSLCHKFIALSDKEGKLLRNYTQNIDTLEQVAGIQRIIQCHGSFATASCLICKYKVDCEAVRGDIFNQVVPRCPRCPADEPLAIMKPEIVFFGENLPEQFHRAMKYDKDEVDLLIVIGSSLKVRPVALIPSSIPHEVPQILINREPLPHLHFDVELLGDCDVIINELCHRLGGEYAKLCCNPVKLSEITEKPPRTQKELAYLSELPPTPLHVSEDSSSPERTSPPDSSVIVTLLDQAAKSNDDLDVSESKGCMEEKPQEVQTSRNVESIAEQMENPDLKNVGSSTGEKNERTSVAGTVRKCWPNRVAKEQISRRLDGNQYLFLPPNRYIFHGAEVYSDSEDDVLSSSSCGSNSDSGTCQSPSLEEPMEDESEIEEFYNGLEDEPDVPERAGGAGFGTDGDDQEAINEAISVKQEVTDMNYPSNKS
Kind of test: Inhibition of human full length SIRT1 activity expressed in Escherichia coli using p53 peptide as substrate up to 100 uM after 45 mins in presence of NAD+ by pNCA/GDH-based microplate spectrophotometric analysis. Summed up: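 Full-length Sirt1 at 2 µM with p53 peptide RHKacKLMFK as substrate. Activity was measured in the same coupled pNCA/GDH mix as for Sirt2 (α-ketoglutarate, NADPH, Na-phosphate pH 7.8, 3% DMSO), following NADPH oxidation at 340 nm at 20 °C for 45 min. Compounds were tested up to 100 µM.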

Test [2] is described as follows: Antiproliferative activity against human IMS-M2 cells harboring NPM1c+ assessed as cell growth inhibition after 48 hrs by WST1 assay. It is filed as functional, cell-based. The note with it: IMS-M2, 48 h. Summed up: (§1)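 WST-1 proliferation assay. Cells plated in triplicate at 5×10^3 cells/well and exposed to increasing compound concentrations for 48 h at 37 °C, 5% CO2. WST-1 reagent was then added for 1 h. IC50 was obtained by nonlinear regression of each cell line's dose-response curve.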

Test [3] has as its system U-937. Put plainly: Effect on cell cycle arrest in human U937 cells at 25 uM after 48 hrs by propidium iodide staining-based FACS analysis. It is filed as functional.
Test [4] deals with U-937. Kind of test: Antiproliferative activity against human U937 cells harboring p53+/- assessed as cell growth inhibition after 48 hrs by WST1 assay. Format: functional, cell-based. To be noted: U-937, 48 h. Summed up: as §1
Background: Formazan colour is commonly taken as a measure of viable cells.

Another test has as its system OCI-AML-3. Kind of test: Antiproliferative activity against human OCI-AML3 cells harboring NPM1c+, DNMT3A R882C mutant assessed as cell growth inhibition after 48 hrs by WST1 assay. Format: functional, cell-based. The note with it: OCI-AML-3, 48 h. Summed up:
as §1

Test [5] deals with NAD-dependent protein deacylase sirtuin-5, mitochondrial (Homo sapiens) (UniProt Q9NXA8). Put plainly: Inhibition of human SIRT5 (34 to 302 residues) desuccinylase activity expressed in Escherichia coli using peptide as substrate up to 100 uM after 45 mins in presence of NAD+ by pNCA/GDH-based microplate spectrophotometric analysis.
Chain of NAD-dependent protein deacylase sirtuin-5, mitochondrial (Homo sapiens) (Q9NXA8 37-310 limits assumed): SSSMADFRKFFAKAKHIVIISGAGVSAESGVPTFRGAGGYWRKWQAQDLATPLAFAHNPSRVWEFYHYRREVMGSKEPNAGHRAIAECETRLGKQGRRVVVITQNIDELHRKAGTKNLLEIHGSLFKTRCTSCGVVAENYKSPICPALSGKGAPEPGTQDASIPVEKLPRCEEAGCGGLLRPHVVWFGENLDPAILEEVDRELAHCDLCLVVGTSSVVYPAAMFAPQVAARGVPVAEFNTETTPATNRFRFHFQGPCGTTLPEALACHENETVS
Test [6] concerns U-937. Put plainly: Induction of apoptosis in human U937 cells assessed as pre-G1 accumulation at 50 uM after 48 hrs by propidium iodide staining-based FACS analysis. Format: functional. Summed up:
(§2)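 Leukemia cells (U937, NB4, HL-60, K562) were grown in RPMI-1640 with 10% FBS, 2 mM L-glutamine and antibiotics, then treated for 48 h at 5, 10, 25 and 50 μM. 2.5×10^5 cells were stained 30 min in the dark in hypotonic PI buffer (0.1% Triton X-100, 0.1% citrate, 50 µg/mL PI, RNase A). Apoptosis was scored as pre-G1 content by flow cytometry. Duplicates, mean ± SD.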
Background: In flow cytometry, cells or beads pass a laser one at a time.

The test system of the next test is MV4-11. Kind of test: Antiproliferative activity against human MV4-11 cells harboring FLT3-ITD [t(4;11)(q21;q23)], MLL/MLLT2(AF4) mutant assessed as cell growth inhibition after 48 hrs by WST1 assay. Format: functional, cell-based. To be noted: MV4-11, 48 h. Summed up:
as §1

A further test concerns OCI-AML2. Put plainly: Antiproliferative activity against human OCI-AML2 cells harboring DNMT3A R635W mutant assessed as cell growth inhibition after 48 hrs by WST1 assay. The note with it: OCI-AML2, 48 h. Format: functional, cell-based. Summed up:
as §1

In the next test the test system is KARPAS-299. Kind of test: Antiproliferative activity against human KARPAS299 cells harboring NPM1/ALK, [t(2;5)(p23;q35)] mutant assessed as cell growth inhibition after 48 hrs by WST1 assay. The note with it: KARPAS-299, 48 h. It is filed as functional, cell-based. Summed up:
as §1

The subject of test [7] is NB-4. Put plainly: Induction of apoptosis in human NB4 cells assessed as pre-G1 accumulation at 10 uM after 48 hrs by propidium iodide staining-based FACS analysis. Format: functional, cell-based. Summed up:
as §2

The test system of a further test is HL-60. Kind of test: Antiproliferative activity against human p53 deficient HL60 cells assessed as cell growth inhibition after 48 hrs by WST1 assay. Format: functional, cell-based. The note with it: HL-60, 48 h. Summed up:
as §1

For test [8], the system named is NB-4. Kind of test: Antiproliferative activity against human NB4 cells harboring PML-RARalpha [t(15;17)(q22;q12)] mutant assessed as cell growth inhibition after 48 hrs by WST1 assay. It is filed as functional, cell-based. To be noted: NB-4, 48 h. Summed up:
as §1

In test [9] the target is NAD-dependent protein deacylase sirtuin-5, mitochondrial (Homo sapiens) (UniProt Q9NXA8). Put plainly: Inhibition of human SIRT5 (34 to 302 residues) deacetylase activity expressed in Escherichia coli using Prx1 peptide as substrate up to 100 uM after 45 mins in presence of NAD+ by pNCA/GDH-based microplate spectrophotometric analysis.
The target in test [10] is T2, NAD-dependent protein deacetylase sirtuin-3, mitochondrial (Homo sapiens) (UniProt Q9NTG7).
T2 sequence (whole entry): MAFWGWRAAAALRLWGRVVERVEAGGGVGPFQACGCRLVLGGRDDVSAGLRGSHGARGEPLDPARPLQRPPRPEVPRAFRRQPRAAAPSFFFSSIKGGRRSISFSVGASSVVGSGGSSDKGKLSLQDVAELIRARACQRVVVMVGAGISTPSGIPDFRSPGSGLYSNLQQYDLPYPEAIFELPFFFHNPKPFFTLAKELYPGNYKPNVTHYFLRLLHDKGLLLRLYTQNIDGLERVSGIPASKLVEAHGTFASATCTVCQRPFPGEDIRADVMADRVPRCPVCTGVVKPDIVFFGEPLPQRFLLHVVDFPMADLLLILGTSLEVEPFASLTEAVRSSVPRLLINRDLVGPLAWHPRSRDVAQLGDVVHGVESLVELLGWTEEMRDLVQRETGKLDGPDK
Kind of test: Inhibition of human SIRT3 (114 to 380 residues) activity expressed in Escherichia coli using AceCS2 peptide as substrate up to 100 uM after 45 mins in presence of NAD+ by pNCA/GDH-based microplate spectrophotometric analysis. Summed up: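 Same pNCA/GDH-coupled 340 nm NADPH read-out as the Sirt2 assay, using 20 mM Na-phosphate pH 7.8 with 3% DMSO at 20 °C for 45 min. Sirt3 (114-380) was used at 5 µM with AceCS2 peptide TRSGacKVMR as substrate. Inhibitors were tested up to 100 µM.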

The test system of the next test is Kasumi 1. Kind of test: Antiproliferative activity against human Kasumi-1 cells harboring AML1-ETO [t(8:21)] mutant assessed as cell growth inhibition after 48 hrs by WST1 assay. It is filed as functional, cell-based. The note with it: Kasumi 1, 48 h. Summed up: as §1

The term IC50 denotes the concentration needed to halve the response being measured. For the compound `BrCCCc1nc(-c2ccc(Br)cc2)no1`, the inhibition result in test [1], in test [5], in test [9] and in test [10] was “inactive” each time. Also, the IC50 in test [2] was 100 µM; in the test on U-937 [4] it was over 100 µM; with OCI-AML-3 it was 66 µM; in the test with MV4-11, 38 µM; in the test on OCI-AML2, 85 µM; in the test with KARPAS-299 it was 25 µM. Also, the figures for the IC50 in the test with HL-60, with NB-4 [8] and in the test with Kasumi 1 were 100 µM, 49 µM and 56 µM, respectively. Also, the outcome with U-937 [3] was inactive. Also, the Activity in the test with U-937 [6] was over 80%. Moreover, the result in the test on NB-4 [7] was Active.
